Screening data: PubChem, several laboratories
Shown are actives, neighbours in structure and some others; about 1.8% of the full set was active somewhere.
TCR-CD3 inh: inhibitors of human TCR-CD3 interaction, primary screen, biochemical, fluorescence, TAMRA-labeled TCR probe; T-cell receptor (TCR); inhibition, % at 9.4 µM; actives 0.37% (n = 360,000); AID 651800, 2012; in the data active = inhibition above about 19%;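 also: recombinant mutant TCR 2C K166C tagged with TAMRA read by polarization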
ARNT-TACC3 inh: disruptors of ARNT/TACC3 protein interaction, primary screen, biochemical, AlphaScreen, single concentration | Transforming acidic coiled-coil-containing protein 3 (Homo sapiens), Q9Y6A5 | AlphaScreen His-ARNT PAS-B/GST-TACC3 binding, luminescence; TACC3 fragment carries E629A point mutation | inhibition, % at 9.99 µM | actives 0.66% (n = 390,000) | AID 623870, 2012;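 active = mean inhibition of replicates at least 50% and at least half of replicates each reaching 50%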
SIAE primary: human SIAE inhibitors, primary screen, biochemical, fluorescence polarization, FP-Rh probe, 1536-well HTS; Sialate O-acetylesterase (Homo sapiens), Q9HAT2; SIAE FP-Rh probe binding; inhibition, % at 9.66 µM; actives 0.69% (n = 370,000); AID 1053197, 2014;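 active = inhibition above a cutoff: mean of compounds within the control limits plus 3 SD of those, cut at about 17% in these data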
ABHD4 inh: ABHD4 inhibitors, primary screen, biochemical, fluorescence polarization, mouse; (Lyso)-N-acylphosphatidylethanolamine lipase (Mus musculus), Q8VD66; purified mABHD4, FP-Rh probe fluorescence polarization; inhibition, % at 8.92 µM; actives 0.54% (n = 370,000); AID 720543, 2013;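 active = inhibition exceeding the mean over every tested compound plus 3 SD, cut at about 30% in these data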
Target sequence (Q8VD66 whole entry, looked up): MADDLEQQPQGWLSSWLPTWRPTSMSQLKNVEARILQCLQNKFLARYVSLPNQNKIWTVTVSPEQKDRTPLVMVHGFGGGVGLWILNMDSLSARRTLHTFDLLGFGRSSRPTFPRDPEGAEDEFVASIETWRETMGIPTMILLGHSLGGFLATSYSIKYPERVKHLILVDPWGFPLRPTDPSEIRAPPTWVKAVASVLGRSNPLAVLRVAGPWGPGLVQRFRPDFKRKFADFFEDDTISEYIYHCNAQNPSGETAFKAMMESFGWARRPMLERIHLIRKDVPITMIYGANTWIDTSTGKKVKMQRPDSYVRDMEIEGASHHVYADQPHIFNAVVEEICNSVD
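System: mouse ABHD4 enzyme, wild type / Medium: HEPES pH 7.0, NaCl, Pluronic buffer / Reagent: FP-Rh activity-based fluorescent probe / Control set: S159A mutant high control, sample median low control / Detection: fluorescence polarization with parallel and perpendicular emission, 525/598 nm / Schedule: 45 min + 60 min at 25 °C / Compound dosing: 8.92 µM, single dose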
HTRA1 inhibitor: HTRA1 serine protease inhibitors, primary screen, biochemical, fluorescence polarization, HTS. Q92743. recombinant HTRA1, FP-rhodamine activity-based probe. inhibition, % at 5.96 µM. actives 0.5% (n = 340,000); in the data active = inhibition above about 36%
SIAE confirm: human SIAE inhibitors, retest, confirmation, biochemical, fluorescence polarization, FP-Rh probe, triplicate; actives 13% (n = 2,300); inhibition, % at 9.66 µM; AID 1117263, 2014; shares compounds with SIAE primary; SIAE FP-Rh activity-based probe;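 active = mean inhibition of the replicates above the hit cutoff set in the primary screen, cut at about 17% in these data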;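 also: inhibitors lower polarization as more probe stays unbound to SIAE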
Of the large screens only hits and unclear results are named; the others gave an inactive call (follow-up assays come after a bar, where shown); ! = not confirmed by another sample.

COc1ccc2[nH]c(O)c(N=NC(=O)Cc3cccs3)c2c1	SIAE primary 18 | SIAE confirm inactive
CN(c1ccc(NC(=O)Cc2cn(C)c3ccccc23)cc1)c1ccccn1	SIAE primary 29 (no result: ARNT-TACC3 inh, HTRA1 inhibitor) | SIAE confirm 29
COc1ccc([C@@]23CCN=C2c2[nH]c4ccccc4c2CCN3)c(N)c1	SIAE primary 19 (no result: TCR-CD3 inh, ARNT-TACC3 inh, HTRA1 inhibitor) | SIAE confirm inactive
O=[N+]([O-])c1ccc(N/N=C/c2ccccc2O)cc1	SIAE primary 40 | SIAE confirm inactive
COCCNC(=O)C(c1ccc(O)cc1)N(Cc1ccccc1)C(=O)CCC(=O)Nc1ccccn1 (configuration not stated)	SIAE primary 20 | SIAE confirm inactive
CNC[C@H]1Oc2c(cccc2N(C)C)C(=O)N([C@@H](C)CO)C[C@H]1C	none (no result: TCR-CD3 inh, SIAE primary, ABHD4 inh, HTRA1 inhibitor)
Cc1cc(C)c2sc(N(CCCN(C)C)C(=O)c3ccc(S(=O)(=O)N4CCc5ccccc5C4)cc3)nc2c1	none (no result: TCR-CD3 inh, SIAE primary, ABHD4 inh)
COCCNC(=O)c1cccc(OC2CCN(Cc3ccc(F)c(OC)c3)CC2)c1	none
COC(=O)c1nn(-c2ccc(OC)cc2)c(=O)cc1NN	none
CC1(c2ccccc2)NC(=O)N(CC(=O)Nc2ccc(N3CCOCC3)cc2)C1=O (configuration not stated)	SIAE primary 19 | SIAE confirm inactive
COc1ccc(-n2nnc3c(=O)n(CC(=O)Nc4cc(C)on4)cnc32)cc1OC	SIAE primary 24 | SIAE confirm inactive
O=C(CNS(=O)(=O)c1cccc(Br)c1)NCCCc1ccccc1	SIAE primary 20 | SIAE confirm inactive
Cn1cc(C(=O)N2CCc3ccccc32)cn1	SIAE primary 184 | SIAE confirm inactive
O=Nc1c(O)[nH]c2ccc(Cl)cc12	SIAE primary 28 (no result: ARNT-TACC3 inh) | SIAE confirm 25
CN1/C(=C/C=C(C#N)C#N)C(C)(C)c2ccccc21	SIAE primary 25 | SIAE confirm 81
Cc1cc(C(=O)NNC(=O)c2ccc(S(=O)(=O)N(C)C)cc2)c(C)o1	none
CCNC(=O)C[C@@H]1CC[C@H]2[C@@H](COc3ccc(NC(=O)c4cccs4)cc3C(=O)N2C)O1	none (no result: TCR-CD3 inh, SIAE primary, ABHD4 inh, HTRA1 inhibitor)
COc1ccc(C(=O)CCNc2ccc3c(c2)OCCO3)cc1	SIAE primary 18 | SIAE confirm inactive
CCCNC(=O)Nc1ccc2c(c1)C(=O)N(C)C[C@H](OC)[C@H](C)CN(Cc1ccc(-c3ccccn3)cc1)[C@H](C)CO2	none (no result: TCR-CD3 inh, SIAE primary, ABHD4 inh, HTRA1 inhibitor)
COCC1=C2[C@@H](c3ccccc3)OB(O)C[C@@H]2[C@@H]2C(=O)N(Cc3ccccc3)C(=O)[C@@H]2C1	none (no result: TCR-CD3 inh, SIAE primary, ABHD4 inh, HTRA1 inhibitor)
O=[N+]([O-])c1cccc(-c2csc(N/N=C/c3cccc(O)c3)n2)c1	SIAE primary 27 | SIAE confirm inactive
Cc1cc(C)nc(N2CCCC(C(=O)NC(C)C)C2)n1 (configuration not stated)	SIAE primary 18 | SIAE confirm inactive
CN(c1ccc(NC(=O)CCc2c[nH]c3ccccc23)cc1)c1ccccn1	SIAE primary 27 (no result: ARNT-TACC3 inh, HTRA1 inhibitor) | SIAE confirm 22
O=S(N1CCc2ccccc21)C12CC3CC(CC(C3)C1)C2 (configuration not stated)	SIAE primary 23 | SIAE confirm inactive
COc1cc(NC(=O)c2cc3ccccc3cc2O)c(OC)cc1Cl	SIAE primary 18 | SIAE confirm inactive
O=c1c2ccccc2c(/C=N/c2ncn[nH]2)c(O)n1Cc1ccccc1	none
COc1ccc(/C=N/NC(=O)c2cccnc2)cc1CN1CCCc2ccccc21	SIAE primary 22 | SIAE confirm 19
CCN1C(=O)[C@@H]2[C@@H]3CN(S(=O)(=O)c4ccc(C)cc4)[C@@H](c4ccccc4)[C@@H]3C(=O)C[C@@H]2C1=O	none (no result: ARNT-TACC3 inh, HTRA1 inhibitor)
COc1ccc(C(=O)C(=O)N2CCN(C(=O)c3ccccc3C(F)(F)F)CC2)cc1OC	SIAE primary 22 (no result: ARNT-TACC3 inh, HTRA1 inhibitor) | SIAE confirm inactive
Cc1ccc(-c2cnc3c(c2)C(=O)N([C@@H](C)CO)C[C@H](C)[C@@H](CN(C)Cc2ccccc2C(=O)O)O3)cc1	none (no result: TCR-CD3 inh, SIAE primary, ABHD4 inh, HTRA1 inhibitor)
CC(=O)N1CCN(c2ccc(NCc3ccccc3)cc2)CC1	SIAE primary 28 | SIAE confirm inactive
COc1cccc(-c2nnc(-c3ccc4ccccc4c3)o2)c1	none
CCOC(=O)C1CCCN(C(=O)c2ccc(OC)c([N+](=O)[O-])c2)C1 (configuration not stated)	SIAE primary 30 | SIAE confirm inactive
COc1ccc(-n2c(=S)[nH]c3cc(C(=O)Nc4cc(OC)c(OC)c(OC)c4)ccc3c2=O)c(OC)c1	SIAE primary 17 | SIAE confirm inactive
Cc1ccc(S(=O)(=O)N2CCN(c3ccccc3)CC2)c(C)c1	SIAE primary 22 (no result: ARNT-TACC3 inh) | SIAE confirm inactive
CCNC(=S)Nc1cc(C(=O)N2CCCC2)ccc1N1CCCC1	SIAE primary 23 | SIAE confirm inactive
O=C(O)C1=C[C@H](c2ccc3c(c2)Cc2ccccc2-3)C[C@H](OCCCCO)O1	none (no result: TCR-CD3 inh, SIAE primary, ABHD4 inh, HTRA1 inhibitor)
Cc1ccccc1Cn1c2ccccc2c2cnn(CC(=O)NCc3ccccn3)c(=O)c21	SIAE primary 20 | SIAE confirm inactive
Cc1cc(OC(=O)c2cc(F)c(F)cc2Cl)nc(C)n1	SIAE primary 19 | SIAE confirm inactive
NC(=O)COC(=O)c1c2c(nc3ccccc13)CCCCC2	SIAE primary 17 | SIAE confirm inactive
C[C@H](NC(=O)C[C@H]1C[C@@H]2c3cc(NC(=O)CC4CC4)ccc3O[C@@H]2[C@@H](CO)O1)c1ccccc1	none (no result: TCR-CD3 inh, SIAE primary, ABHD4 inh, HTRA1 inhibitor)
O=C1C=C(c2ccccc2)C[C@@H](c2ccc(Cl)cc2)C1	SIAE primary 26 | SIAE confirm inactive
COc1ccccc1OCc1ccc(C(=O)N2CCOCC2)o1	SIAE primary 20 | SIAE confirm inactive
COc1cccc(C2=Nc3cccc4cccc(c34)N2)c1	SIAE primary 22 | SIAE confirm inactive
CN1[C@@H]2c3ccc(C4=CCCCC4)c(=O)n3C[C@H]1[C@H](CO)[C@H]2C(=O)NCc1cc(F)cc(F)c1	none (no result: TCR-CD3 inh, SIAE primary, ABHD4 inh, HTRA1 inhibitor)
O=C(NCc1ccco1)c1cc(-c2ccccc2)on1	none
CCOC(=O)c1ccc(S(=O)(=O)NCC(c2ccc(N(C)C)cc2)c2c[nH]c3ccccc23)cc1 (configuration not stated)	SIAE primary 23 | SIAE confirm inactive
CCCn1ncc([C@@H]2C[C@H]3CN(Cc4cccc(Cl)c4)C(=O)[C@]34CCCN24)c1C	SIAE primary 18 | SIAE confirm inactive
Cc1ccc(C(=O)COC(=O)c2cccc(NC(=O)c3ccc([N+](=O)[O-])cc3[N+](=O)[O-])c2)cc1	SIAE primary 21 | SIAE confirm inactive
CCN(CC)C(=O)c1cn(-c2cccc(OC)c2)c(=O)c2ccccc12	SIAE primary 21 | SIAE confirm inactive
CCOc1ccc(-n2cc(C(=O)NCCOC)c3cc(OC)c(OC)cc3c2=O)cc1	SIAE primary 22 | SIAE confirm inactive
